How the values were obtained:
Format in all cases: functional
[1] = system: PC-3; test: Growth inhibition of human PC3 cells assessed as cell growth at 10 uM after 72 hrs by MTT assay relative to control; settings: PC-3, 72 h, read-out: Activity
Method in brief: (§1)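 MTT colorimetric microassay after 72 h treatment at 100 µM and 10 µM. Output is percentage of cell growth ± SEM from at least 3 independent experiments, each run in quadruplicate.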

[2] = system: PC-3; test: Growth inhibition of human PC3 cells assessed as cell growth at 100 uM after 72 hrs by MTT assay relative to control; settings: PC-3, 72 h, read-out: Activity; method in brief: as §1
[3] = system: MCF7; test: Growth inhibition of human MCF7 cells assessed as cell growth at 10 uM after 72 hrs by MTT assay relative to control; settings: MCF7, 72 h, read-out: Activity; method in brief: as §1
[4] = system: MCF7; test: Growth inhibition of human MCF7 cells assessed as cell growth at 100 uM after 72 hrs by MTT assay relative to control; settings: MCF7, 72 h, read-out: Activity; method in brief: as §1
[5] = system: Calu-1; test: Growth inhibition of human HTB-54 cells assessed as cell growth at 10 uM after 72 hrs by MTT assay relative to control; settings: Calu-1, 72 h, read-out: Activity; method in brief: as §1
[6] = system: Calu-1; test: Growth inhibition of human HTB-54 cells assessed as cell growth at 100 uM after 72 hrs by MTT assay relative to control; settings: Calu-1, 72 h, read-out: Activity; method in brief: as §1
[7] = system: HT-29; test: Growth inhibition of human HT-29 cells assessed as cell growth at 10 uM after 72 hrs by MTT assay relative to control; settings: HT-29, 72 h, read-out: Activity; method in brief: as §1
[8] = system: HT-29; test: Growth inhibition of human HT-29 cells assessed as cell growth at 100 uM after 72 hrs by MTT assay relative to control; settings: HT-29, 72 h, read-out: Activity; method in brief: as §1
[9] = system: CCRF-CEM; test: Growth inhibition of human CCRF-CEM cells assessed as cell growth at 10 uM after 72 hrs by MTT assay relative to control; settings: read-out: Activity; method in brief: as §1
[10] = system: CCRF-CEM; test: Growth inhibition of human CCRF-CEM cells assessed as cell growth at 100 uM after 72 hrs by MTT assay relative to control; settings: read-out: Activity; method in brief: as §1

Row | SMILES | growth at 10 µM [1] [%] | growth at 100 µM [2] [%] | growth at 10 µM [3] [%] | growth at 100 µM [4] [%] | growth at 10 µM [5] [%] | growth at 100 µM [6] [%] | growth at 10 µM [7] [%] | growth at 100 µM [8] [%] | growth at 10 µM [9] [%] | growth at 100 µM [10] [%]
1 | O=C(NCc1ccc(Br)cc1)c1ccc2n[se]nc2c1 | 58.3 | 29.7 | 43.1 | 11.3 | 71 | 69.3 | 57.7 | 23.4 | 53.6 | 35.7
2 | O=C(NCCc1ccccc1)c1ccc2n[se]nc2c1 | 107 | 18.2 | 54.1 | -20.2 | 134 | 16.5 | 101 | 38.3 | 105 | 37.3
3 | O=C(c1ccc2n[se]nc2c1)N1CCCCC1 | 118 | 73 | 118 | 53.1 | 103 | 71.1 | 92.9 | 60 | 98.6 | 76
4 | O=C(Nc1ccc([N+](=O)[O-])cc1)c1ccc2n[se]nc2c1 | 113 | 58.8 | 63.8 | 5.6 | 148 | 108 | 101 | 78.8 | 96.3 | 70.5
5 | O=C(Nc1cccc2cccnc12)c1ccc2n[se]nc2c1 | 83.2 | 19.2 | 41.6 | -4.2 | 68.2 | 45.6 | 73.2 | 24.7 | 84.2 | 38.2
6 | COc1ccc(CN2CCN(C(=O)c3ccc4n[se]nc4c3)CC2)cc1 | 69.5 | 82.7 | 71.9 | 5.8 | 91.6 | 31.5 | 70.8 | 29.9 | 92 | 31.6
7 | O=C(Nc1cccs1)c1ccc2n[se]nc2c1 | 121 | 38.8 | 62.1 | 4.6 | 99.1 | 34.4 | 89.4 | 39.7 | 105 | 70.8
8 | O=C(NCCCCc1ccccc1)c1ccc2n[se]nc2c1 | 102 | 7.9 | 96.3 | 40.4 | 98.1 | 1.1 | 83.9 | 10.3 | 95.5 | 40.4
9 | O=C(NCc1ccccc1)c1ccc2n[se]nc2c1 | 98.2 | 27.8 | 56.7 | -5.7 | 97.8 | 23.6 | 92.7 | 37.8 | 114 | 44.7
10 | COc1cc(NC(=O)c2ccc3n[se]nc3c2)cc(OC)c1OC | 115 | 22.6 | 76.2 | -5.3 | 90.9 | 38.7 | 90.4 | 44.7 | 93.8 | 61.1
11 | O=C(Nc1ccc(Cl)cc1)c1ccc2n[se]nc2c1 | 124 | 27.8 | 77.2 | 32.7 | 81.3 | 30.2 | 83.5 | 28.4 | 85.3 | 57.3
12 | O=C(NCCCc1ccccc1)c1ccc2n[se]nc2c1 | 104 | 0.7 | 95.9 | 39.4 | 131 | 13.8 | 95.3 | 25.2 | 105 | 34.9
13 | O=C(NC1CCCCC1)c1ccc2n[se]nc2c1 | 102 | 27.1 | 54.3 | 21.2 | 56.1 | 35.3 | 61.4 | 23.2 | 82.7 | 44.6
14 | O=C(NCCCCO)c1ccc2n[se]nc2c1 | 104 | 50.6 | 64.8 | -1.3 | 88.9 | 44.9 | 91.8 | 50.4 | 104 | 62.4
15 | CCNC(=O)c1ccc2n[se]nc2c1 | 101 | 54.5 | 95.1 | 25.9 | 85.4 | 48.1 | 86.7 | 57.8 | 97.8 | 24.9
16 | O=C(Nc1ccc(N2CCOCC2)cc1)c1ccc2n[se]nc2c1 | 83.8 | 46.5 | 73.1 | 12.9 | 75.4 | 47.3 | 77.3 | 15.2 | 109 | 74.9
17 | O=C(Nc1ccncc1)c1ccc2n[se]nc2c1 | 122 | 64.7 | 93.5 | 50.1 | 113 | 79.6 | 83.7 | 58.3 | 106 | 68.6
18 | O=C(c1ccc2n[se]nc2c1)N1CCN(C(=O)c2ccc3n[se]nc3c2)CC1 | 87 | 31.1 | 70.3 | 27.2 | 88.3 | 78.2 | 94.2 | 39.9 | 99.7 | 66.2
19 | O=C(NCCCO)c1ccc2n[se]nc2c1 | 131 | 74.5 | 57 | 13.7 | 151 | 99.2 | 99.8 | 58.8 | 106 | 58.9

Reference: ChEMBL document CHEMBL4270585, “Novel selenadiazole derivatives as selective antitumor and radical scavenging agents” (Eur J Med Chem, 2018)
